From ChEMBL document CHEMBL6078712, “Triterpenoid phthalimides as selective anti-cancer agents targeting mitochondrial apoptosis” (Eur J Med Chem, 2025) come the findings set out here.

Structures are written as SMILES.

The nature of data set [1]: Cytotoxicity against human MRC5 cells assessed as inhibition of cell growth incubated for 72 hrs by MTS assay. It counts as toxicity, cell-based. In short, it runs like this: (§1)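 MTS assay on eight human cancer lines and two non-tumour fibroblast lines. IC50 is the concentration that inhibits cell growth by 50 %. SD typically up to 15 % of the mean.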
The subject of data set [2] is HCT 116 TP53(-/-). Kind of data set: Cytotoxicity against human HCT116-p53-null cells assessed as inhibition of cell growth incubated for 72 hrs by MTS assay. Format: functional, cell-based. An outline of the steps: as §1
A short description of data set [3]: Cytotoxicity against human BJ cells assessed as inhibition of cell growth incubated for 72 hrs by MTS assay. Format: toxicity, cell-based. In short, it runs like this: as §1
Data set [4] is described as follows: Cytotoxicity against human K562-Tax cells assessed as inhibition of cell growth incubated for 72 hrs by MTS assay. It counts as functional, cell-based. An outline of the steps: as §1
For data set [5], the system named is K562. Kind of data set: Cytotoxicity against human K562 cells assessed as inhibition of cell growth incubated for 72 hrs by MTS assay. Format: functional, cell-based. To be noted: K562, 72 h. In short, it runs like this:
as §1

Data set [6] concerns CCRF-CEM. The data set can be described thus: Cytotoxicity against human CCRF-CEM cells assessed as inhibition of cell growth incubated for 72 hrs by MTS assay. It counts as functional, cell-based. An outline of the steps: as §1
Data set [7] has as its system CEM-DNR. The data set can be described thus: Cytotoxicity against human CEM-DNR cells assessed as inhibition of cell growth incubated for 72 hrs by MTS assay. Format: functional, cell-based. An outline of the steps:
as §1

The subject of data set [8] is A549. The data set can be described thus: Cytotoxicity against human A549 cells assessed as inhibition of cell growth incubated for 72 hrs by MTS assay. As to conditions: A549, 72 h. Format: functional, cell-based. An outline of the steps: as §1
For data set [9], the system named is U2OS. The data set can be described thus: Cytotoxicity against human U2OS cells assessed as inhibition of cell growth incubated for 72 hrs by MTS assay. Format: functional, cell-based. In short, it runs like this:
as §1

Data set [10] deals with HCT-116. Kind of data set: Cytotoxicity against human HCT-116 cells assessed as inhibition of cell growth incubated for 72 hrs by MTS assay. Format: functional, cell-based. As to conditions: HCT-116, 72 h. An outline of the steps:
as §1

With `Cc1cc([C@@H]2CC[C@]3(C(=O)O)CC[C@]4(C)[C@H](CC[C@@H]5[C@@]6(C)CC[C@H](O)C(C)(C)[C@@H]6CC[C@]54C)[C@@H]23)cc2c1C(=O)NC2=O`, the half-inhibitory concentration (IC50) at 72 h in [1] is 34.3 µM; in data set [3], above 50 µM. Moreover, the half-maximal inhibitory concentration (IC50) is 27.2 µM in data set [2]; 7.2 µM in data set [4]; above 50 µM in data set [5]; 7.97 µM in [6]; 8.76 µM in [7]; above 50 µM in [8]. The IC50 was found to be 24.8 µM in [9] and 25.9 µM in data set [10].

On to `COc1ccc(N2C(=O)c3ccc([C@@H]4CC[C@]5(CO)CC[C@]6(C)[C@H](CC[C@@H]7[C@@]8(C)CC[C@H](OC(C)=O)C(C)(C)[C@@H]8CC[C@]76C)[C@@H]45)cc3C2=O)cc1`, for which the IC50 at 72 h in data set [1] and in data set [3] was above 50 µM throughout. Also, the IC50 in data set [2], in data set [4], in [5], in data set [6], in [7] and in [8] was above 50 µM throughout. The IC50 in data set [9] and in [10] was above 50 µM each time.

For the compound `COC(=O)c1cc([C@@H]2CC[C@]3(C(=O)O)CC[C@]4(C)[C@H](CC[C@@H]5[C@@]6(C)CC[C@H](O)C(C)(C)[C@@H]6CC[C@]54C)[C@@H]23)cc(C)c1C(=O)OC`, the IC50 at 72 h worked out at 32.4 µM in data set [1] and 33 µM in [3]. In addition, the IC50 in [2] stood at 16.1 µM; in data set [4] it was 7.21 µM; in [5], 12.1 µM; in [6], 14 µM; in [7] it was 6.78 µM; in [8], 10.4 µM. The 50% inhibitory concentration (IC50) in data set [9] was 19 µM; in data set [10], 16.3 µM.

As to `CC1(C)[C@@H](O)CC[C@]2(C)[C@H]3CC[C@@H]4[C@H]5[C@H](c6cc7c(c(-c8ccccc8)c6)C(=O)NC7=O)CC[C@]5(C(=O)O)CC[C@@]4(C)[C@]3(C)CC[C@@H]12`, the values for the IC50 at 72 h in data set [1] and in [3] were 32.4 µM and 34.5 µM, respectively. The IC50 in data set [2] worked out at 7.43 µM; in [4], 10.4 µM; in data set [5], 7.58 µM; in data set [6], 7.18 µM; in [7] it was 9.65 µM; in data set [8] it was 6.39 µM. For the same compound, the IC50 in [9] came to 9.82 µM; in data set [10], 7.22 µM.

Regarding `CC1(C)[C@@H](O)CC[C@]2(C)[C@H]3CC[C@@H]4[C@H]5[C@H](c6ccc(C#N)c(C#N)c6)CC[C@]5(C(=O)O)CC[C@@]4(C)[C@]3(C)CC[C@@H]12`, the IC50 at 72 h in [1] was determined as 25.3 µM; in data set [3] it was 35.5 µM. For the same compound, the 50% inhibitory concentration (IC50) in data set [2] stood at 31.8 µM; in [4], 5.08 µM; in data set [5] it was 30 µM; in data set [6], 5.9 µM; in data set [7], 5.23 µM; in data set [8], 19.9 µM. In addition, the IC50 was determined as 20 µM in data set [9] and 23.7 µM in data set [10].

As to `COc1ccc(N2C(=O)c3ccc([C@@H]4CC[C@]5(C(=O)O)CC[C@]6(C)[C@H](CC[C@@H]7[C@@]8(C)CC[C@H](O)C(C)(C)[C@@H]8CC[C@]76C)[C@@H]45)cc3C2=O)cc1`, the IC50 at 72 h in data set [1] and in [3] was above 50 µM in each case. Besides, the IC50 in [2] was above 50 µM; in data set [4] it was 5.35 µM; in data set [5] it was above 50 µM; in data set [6], 11.1 µM; in [7], 9.85 µM; in [8] it was 28.1 µM. In addition, the results for the IC50 in data set [9] and in [10] were 27.5 µM and above 50 µM, respectively.

Take `CC(=O)Nc1ccc(N2C(=O)c3cc([C@@H]4CC[C@]5(C(=O)O)CC[C@]6(C)[C@H](CC[C@@H]7[C@@]8(C)CC[C@H](OC(C)=O)C(C)(C)[C@@H]8CC[C@]76C)[C@@H]45)cc(-c4ccccc4)c3C2=O)cc1`: the results for the IC50 at 72 h in [1] and in data set [3] were 33.7 µM and above 50 µM, respectively. Further, the IC50 in data set [2] was 28.4 µM; in data set [4], above 50 µM; in data set [5] it was 27.9 µM; in [6] it was 8.08 µM; in data set [7], above 50 µM; in data set [8], 34.6 µM. Moreover, the IC50 in data set [9] is 18.8 µM; in data set [10] it was 16.8 µM.

As for `CC1(C)[C@@H](O)CC[C@]2(C)[C@H]3CC[C@@H]4[C@H]5[C@H](c6cc7c(c(-c8ccccc8)c6)C(=O)N(c6ccc(C#N)cc6)C7=O)CC[C@]5(C(=O)O)CC[C@@]4(C)[C@]3(C)CC[C@@H]12`, the IC50 at 72 h in data set [1] and in data set [3] was above 50 µM in each case. The IC50 in data set [2] is above 50 µM; in data set [4] it was above 50 µM; in data set [5], above 50 µM; in data set [6], 14.2 µM; in [7], above 50 µM; in data set [8], above 50 µM. Further, the half-inhibitory concentration (IC50) in data set [9] and in data set [10] was above 50 µM throughout.

Take `CC(=O)Nc1ccc(N2C(=O)c3ccc([C@@H]4CC[C@]5(C(=O)O)CC[C@]6(C)[C@H](CC[C@@H]7[C@@]8(C)CC[C@H](OC(C)=O)C(C)(C)[C@@H]8CC[C@]76C)[C@@H]45)cc3C2=O)cc1`: the values for the IC50 at 72 h in [1] and in data set [3] were 19.8 µM and 31.2 µM, respectively. Further, the IC50 came to 29.6 µM in [2]; 18.2 µM in [4]; 27.1 µM in [5]; 16.5 µM in [6]; 20.8 µM in data set [7]; 27.1 µM in data set [8]. Also, the IC50 in data set [9] was 24.3 µM; in [10] it was 24.4 µM.

For the compound `COc1ccc(N2C(=O)c3ccc([C@@H]4CC[C@]5(COC(C)=O)CC[C@]6(C)[C@H](CC[C@@H]7[C@@]8(C)CC[C@H](OC(C)=O)C(C)(C)[C@@H]8CC[C@]76C)[C@@H]45)cc3C2=O)cc1`, the IC50 at 72 h in data set [1] and in [3] was above 50 µM each time. The IC50 in data set [2], in data set [4], in data set [5], in [6], in data set [7] and in data set [8] was above 50 µM each time. Besides, the concentration for half-maximal inhibition (IC50) in [9] and in data set [10] was above 50 µM in each case.

With `CC(=O)O[C@H]1CC[C@]2(C)[C@H]3CC[C@@H]4[C@H]5[C@H](c6cc7c(c(-c8ccccc8)c6)C(=O)NC7=O)CC[C@]5(CO)CC[C@@]4(C)[C@]3(C)CC[C@H]2C1(C)C`, the IC50 at 72 h in [1] and in data set [3] was above 50 µM in each case. In addition, the IC50 in data set [2], in data set [4], in data set [5], in [6], in [7] and in [8] was above 50 µM in each case. For the same compound, the half-maximal inhibitory concentration (IC50) in [9] and in data set [10] was above 50 µM each time.

Consider `COC(=O)c1ccc([C@@H]2CC[C@]3(CO)CC[C@]4(C)[C@H](CC[C@@H]5[C@@]6(C)CC[C@H](O)C(C)(C)[C@@H]6CC[C@]54C)[C@@H]23)cc1C(=O)OC`, for which the IC50 at 72 h in [1] and in data set [3] was above 50 µM each time. Moreover, the IC50 in data set [2] was above 50 µM; in data set [4] it was 10.3 µM; in data set [5], above 50 µM; in data set [6] it was above 50 µM; in data set [7], 19.7 µM; in data set [8] it was above 50 µM. Moreover, the IC50 in data set [9] and in data set [10] was above 50 µM throughout.

For the compound `CC1(C)[C@@H](O)CC[C@]2(C)[C@H]3CC[C@@H]4[C@H]5[C@H](c6ccc7c(c6)C(=O)N(c6ccccc6)C7=O)CC[C@]5(C(=O)O)CC[C@@]4(C)[C@]3(C)CC[C@@H]12`, the IC50 at 72 h is 31 µM in data set [1] and above 50 µM in data set [3]. For the same compound, the IC50 in data set [2] is 37.8 µM; in data set [4], 14.3 µM; in [5], above 50 µM; in data set [6], 7.93 µM; in data set [7] it was 19.9 µM; in data set [8], 34.2 µM. Further, the IC50 was found to be 24.9 µM in data set [9] and 31.1 µM in [10].

On to `CC1(C)[C@@H](O)CC[C@]2(C)[C@H]3CC[C@@H]4[C@H]5[C@H](c6ccc7c(c6)C(=O)NC7=O)CC[C@]5(C(=O)O)CC[C@@]4(C)[C@]3(C)CC[C@@H]12`, for which the IC50 at 72 h in data set [1] and in [3] was above 50 µM throughout. Further, the IC50 in [2] was 34.9 µM; in data set [4], 17.3 µM; in [5] it was 35.3 µM; in data set [6] it was 26.3 µM; in data set [7] it was 20.7 µM; in data set [8] it was 26.6 µM. Besides, the results for the IC50 in data set [9] and in data set [10] were 38.5 µM and 31.1 µM, respectively.

`CC(=O)O[C@H]1CC[C@]2(C)[C@H]3CC[C@@H]4[C@H]5[C@H](c6ccc7c(c6)C(=O)N(c6cc[nH]n6)C7=O)CC[C@]5(C(=O)O)CC[C@@]4(C)[C@]3(C)CC[C@H]2C1(C)C`: the IC50 at 72 h turned out to be 28.3 µM in data set [1] and 30 µM in [3]. The IC50 was 30.1 µM in data set [2]; 21.1 µM in [4]; 29.4 µM in [5]; 18.7 µM in data set [6]; 25.4 µM in data set [7]; 27.1 µM in data set [8]. The values for the IC50 in data set [9] and in data set [10] were 26.2 µM and 24 µM, respectively.
